Screens from PubChem.
Scp-1 inhibitor: blocks human Scp-1 phosphatase activity. Q9GZU7. inhibition, % at 20 µM. Recombinant Scp1, phosphopeptide, malachite green phosphate absorbance. 340,000 compounds, 0.88% hits;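 active = inhibition above about 50% at 20 µM, limit read from the data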;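 also: plate controls were DMSO wells with enzyme for no effect and wells lacking enzyme for full effect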
Target sequence (Q9GZU7 76-261 limits assumed): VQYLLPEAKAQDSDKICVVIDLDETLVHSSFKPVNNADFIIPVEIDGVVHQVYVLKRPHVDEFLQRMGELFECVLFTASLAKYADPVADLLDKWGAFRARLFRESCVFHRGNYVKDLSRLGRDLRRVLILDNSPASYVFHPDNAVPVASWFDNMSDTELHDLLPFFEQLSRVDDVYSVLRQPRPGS
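Test system – truncated SCP-1 phosphatase (76-261aa) · Reagent – Phosphorylated 17-residue peptide substrate · Incubation – 45 min room-temperature reaction, 5 min colour, 30 min stabiliser · Detection – colorimetric phosphate reagent with accelerator and stabiliser, absorbance at 630 nm · Measure – % inhibition at 20 µM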
NadD inh: inhibitors of Staphylococcus aureus NadD. 360,000 compounds, 0.78% hits. purified NadD enzyme, colorimetric absorbance read-out. AID 602399. inhibition, % at 20 µM; in the data active = inhibition above about 26%
rCAG RNA binder: binds r(CAG) RNA repeats; AID 651821; r(CAG) RNA repeat, TO-PRO-1 dye displacement fluorescence; inhibition, % at 3 µM; 370,000 compounds, 1.3% hits;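 active = inhibition above the plate cutoff, the mean of all test compounds on that plate plus 3 SD, cut at about 35% in these data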;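 also: 0% = DMSO alone and 100% = 100 µM mitoxantrone as full dye displacement; higher means more dye released from RNA so lower well fluorescence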
LMPTP block: blocks human LMPTP phosphatase; recombinant LMPTP-A, OMFP fluorogenic substrate, fluorescence intensity; 360,000 compounds, 0.22% hits; inhibition, % at 20 µM;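 active = compounds that cut the enzyme signal by at least half of the control window in the single-dose screen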;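 also: plate controls were DMSO wells with enzyme plus substrate for no effect and substrate without enzyme for full effect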
Target sequence (P24666 whole entry, looked up): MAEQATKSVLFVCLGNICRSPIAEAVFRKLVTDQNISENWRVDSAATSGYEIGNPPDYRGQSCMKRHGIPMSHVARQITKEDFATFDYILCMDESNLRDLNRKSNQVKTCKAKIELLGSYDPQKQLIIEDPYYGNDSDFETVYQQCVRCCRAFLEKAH
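Test system: LMPTP-A phosphatase enzyme. Amount: LMPTP-A at 0.625 nM final in the reaction. Reagent: OMFP substrate, 400 µM final. Times: 50 min at room temperature. Signal: endpoint fluorescence intensity from OMFP dephosphorylation. Read-out basis: % inhibition. Benchmarks: no-enzyme and uninhibited controls.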
STEP block: inhibitors of human striatal-enriched phosphatase STEP. P54829. AID 588621. inhibition, % at 20 µM. recombinant STEP, OMFP fluorogenic substrate, fluorescence. 360,000 compounds, 0.25% hits;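 active = inhibition at 20 µM, scaled per plate between control wells, above about 37%, limit read from the data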;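 also: 0% = DMSO with enzyme and substrate and 100% = substrate only without enzyme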
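Test system: STEP tyrosine phosphatase / Reagent: OMFP at 25 µM / Doses: 20 µM, 1% DMSO / Read-out: percent inhibition scaled to no-enzyme and uninhibited-enzyme controls, plate-pattern corrected / Detection: FITC-channel fluorescence of OMFP product / Medium: Bis-Tris buffer pH 6.0, 2.5 mM DTT, 0.005% Tween 20 / Schedule: 20 min at room temperature, dark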
Scp1 confirm: confirmation of human Scp-1 phosphatase inhibitors; shares compounds with Scp-1 inhibitor; inhibition, % at 20 µM; recombinant SCP-1 catalytic domain, phosphate release, malachite green absorbance; 2,500 compounds, 61% hits;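 also: plate controls were DMSO with enzyme for no effect and buffer wells lacking enzyme for full effect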
Scp-1 MG ctr: colorimetric interference in Scp-1 counter-screen; 2,500 tested, under 10 active; Colorimetric interference counterscreen, malachite green absorbance 630 nm; apparent inhibition (interference), % at 20 µM; shares compounds with Scp-1 inhibitor; AID 540313;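 also: compounds added after enzyme reaction finished so only phosphate colour detection is probed; plate controls were DMSO wells with completed Scp-1 reaction for no effect and substrate wells lacking enzyme for full effect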
Scp-1 Tm shift: Scp-1 (human) binding by thermal shift. shares compounds with Scp-1 inhibitor. Recombinant SCP1, Sypro Orange thermal shift Tm. thermal shift relative to vanadate control, % at 40 µM. 1,500 compounds, 25% hits. AID 540329;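 active = substances whose mean melting-temperature shift, as a percentage of the reference inhibitor's shift, reaches about 5.3%, limit read from the data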;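 also: 0% = Tm of DMSO wells and 100% = Tm with sodium orthovanadate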
* marks the source's active call; other numbers are inactive results. A selection: hits, their analogues and other compounds. The true share with any hit is near 2.6%.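 The calls were made as follows, unless noted: active = inhibition of at least 30% at 20 µM; inactive = the rest.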

How did O=C(O)Cc1ccc(S(=O)(=O)N2CCCC2)s1 do in these assays?
Scp-1 inhibitor: 93.3*; NadD inh: -0.6; rCAG RNA binder: 7.8; LMPTP block: 2.0; STEP block: 18.3; Scp1 confirm: 57.6*; Scp-1 MG ctr: -21.6; Scp-1 Tm shift: -0.1

What do the screens show for `CCOC(=O)C1CCCN(C(=O)c2ccc(Cn3c(=S)[nH]c4cc(C(=O)OC)ccc4c3=O)cc2)C1` (stereo not drawn)?
Scp-1 inhibitor: 59.6*; NadD inh: 10.5; rCAG RNA binder: 2.1; LMPTP block: 0.5; STEP block: 3.9; Scp1 confirm: 31.4*; Scp-1 MG ctr: -15.6; Scp-1 Tm shift: -2.1

What do the screens show for `CC(C)c1[nH]nc2c1C(c1ccccc1)N(c1ccccc1)C2=O` (stereo not drawn)?
rCAG RNA binder: 1.6

How did COC(=O)C1CCCN(C(=O)C2CCN(S(=O)(=O)c3ccc([N+](=O)[O-])cc3)CC2)C1 (stereo not drawn) do in these assays?
rCAG RNA binder: 3.3

Results for COCCSc1ncccc1-c1nc2ccccc2[nH]1 ?
rCAG RNA binder: 5.1

Results for O=C(CCS(=O)(=O)c1ccc(Br)cc1)Nc1cc(F)ccc1F ?
Scp-1 inhibitor: 73.2*; NadD inh: -6.6; rCAG RNA binder: 7.0; LMPTP block: -1.2; STEP block: 6.6; Scp1 confirm: 57.9*; Scp-1 MG ctr: -14.5; Scp-1 Tm shift: -2.5

How did CCOC(=O)[C@]12CCCCC/C=C\1N(CCc1ccc(Cl)cc1)C(=O)[C@H]2CC(=O)NCc1ccc(C)o1 do in these assays?
rCAG RNA binder: 5.8

Results for COc1ccccc1/C=c1\sc2nc(-c3ccco3)nn2c1=O ?
Scp-1 inhibitor: 68.7*; NadD inh: 15.7; LMPTP block: 12.8; STEP block: 4.2; Scp1 confirm: 72.4*; Scp-1 MG ctr: -9.0; Scp-1 Tm shift: 7.8*

What do the screens show for `Nc1ccc(S(=O)(=O)Nc2nc(-c3ccccc3)cc(-c3ccccc3)n2)cc1`?
Scp-1 inhibitor: 3.8; NadD inh: 24.5; rCAG RNA binder: 24.6; LMPTP block: 6.5; STEP block: -0.6

What do the screens show for `Cc1cc(/C=C2/SC(=O)NC2=O)c(C)n1-c1ccc(N2CCOCC2)cc1`?
Scp-1 inhibitor: -11.1; NadD inh: 11.3; rCAG RNA binder: 10.0; LMPTP block: -2.4; STEP block: 2.5

Results for O=C(/C=C/c1ccco1)NCC1OCCc2ccccc21 (stereo not drawn) ?
Scp-1 inhibitor: 91.1*; NadD inh: 0.2; rCAG RNA binder: 12.5; LMPTP block: 4.6; STEP block: 4.9; Scp1 confirm: 62.3*; Scp-1 MG ctr: -12.6; Scp-1 Tm shift: 1.2

What do the screens show for `COc1ccc(C(CC(=O)N2CCCC2)c2c(OC)cc(OC)c3c(-c4ccccc4)cc(=O)oc23)cc1` (stereo not drawn)?
Scp-1 inhibitor: 66.9*; NadD inh: 9.3; rCAG RNA binder: 2.1; LMPTP block: 15.1; STEP block: 6.6; Scp1 confirm: 59.0*; Scp-1 MG ctr: -8.7; Scp-1 Tm shift: -21.3

How did CCOC(=O)C1CCCN(C(=O)c2ccc(CS(=O)(=O)c3ccc(C)cc3)o2)C1 (stereo not drawn) do in these assays?
Scp-1 inhibitor: 57.4*; NadD inh: 6.9; LMPTP block: 0.5; STEP block: 1.4; Scp1 confirm: 55.4*; Scp-1 MG ctr: -11.4; Scp-1 Tm shift: 4.5

How did CS(=O)(=O)NCCSCc1ccco1 do in these assays?
Scp-1 inhibitor: 97.8*; NadD inh: 4.7; rCAG RNA binder: 8.6; LMPTP block: -0.2; STEP block: -2.3; Scp1 confirm: 63.5*; Scp-1 MG ctr: -15.1; Scp-1 Tm shift: -4.8

What do the screens show for `COC(=O)[C@]12C[C@H](CC(=O)N3CCCCC3)C(=O)N(Cc3ccc(Cl)cc3Cl)C1=C[C@H](C1CCCC1)O[C@@H]2C`?
rCAG RNA binder: 7.0

Results for FC(F)(F)Oc1ccc(Cn2ccc3ccc(-c4ccc5ccn(Cc6ccc(OC(F)(F)F)cc6)c5c4)cc32)cc1 ?
rCAG RNA binder: 10.0

What do the screens show for `CCCCn1c(SCC(=O)NCc2ccco2)nnc1-c1ccoc1C`?
Scp-1 inhibitor: 97.2*; NadD inh: 19.9; rCAG RNA binder: 4.1; LMPTP block: 0.7; STEP block: 3.1; Scp1 confirm: 76.7*; Scp-1 MG ctr: -12.0; Scp-1 Tm shift: -3.0

What do the screens show for `COc1ccc(CNC(=O)Cn2cnc3c(=O)n(C)c(=O)n(C)c32)cc1`?
Scp-1 inhibitor: -6.5; NadD inh: -2.7; rCAG RNA binder: 0.7; LMPTP block: -0.8; STEP block: 0.3; Scp1 confirm: -6.5; Scp-1 MG ctr: -8.4

What do the screens show for `Cc1c(CCC(=O)O)c(=O)oc2c(C)c3occ(-c4ccc(Cl)cc4)c3cc12`?
Scp-1 inhibitor: 63.7*; NadD inh: 6.1; rCAG RNA binder: 25.6; LMPTP block: 87.7*; STEP block: 34.8; Scp1 confirm: 77.3*; Scp-1 MG ctr: -23.0; Scp-1 Tm shift: -18.3

Results for COC(=O)c1ccc(Cn2ccc3ccc(-c4ccc5ccn(C(=O)c6ccccc6OC)c5c4)cc32)cc1 ?
rCAG RNA binder: 12.7

How did O=C(CSc1nnc(-c2ccccn2)n1-c1ccccc1)c1ccc(F)cc1 do in these assays?
rCAG RNA binder: 1.7

How did CN1C[C@]2(C=C3CCCCC3n3c(=O)n(-c4ccccc4)c(=O)n32)N(C(=O)OCc2ccccc2)C1=NC(=O)c1ccccc1 (stereo partly drawn) do in these assays?
rCAG RNA binder: 4.0

What do the screens show for `O=C(/C=C\Nc1ccc2c(c1)OCO2)c1ccc(Cl)s1`?
Scp-1 inhibitor: 91.2*; NadD inh: 5.8; rCAG RNA binder: 2.5; LMPTP block: 63.5*; STEP block: 2.1; Scp1 confirm: 74.9*; Scp-1 MG ctr: 0.3; Scp-1 Tm shift: -0.1

What do the screens show for `Cc1ccc2nc(Cl)c(C3CC(c4cccs4)=NN3C(=O)CCCC(=O)O)cc2c1` (stereo not drawn)?
Scp-1 inhibitor: 96.1*; NadD inh: 6.2; rCAG RNA binder: 1.4; LMPTP block: 1.3; STEP block: 25.4; Scp1 confirm: 85.0*; Scp-1 MG ctr: -11.2; Scp-1 Tm shift: -13.2

Results for O=C(Nc1nnc(COc2ccccc2F)s1)Nc1ccccc1F ?
Scp-1 inhibitor: -3.6; NadD inh: -4.7; rCAG RNA binder: 29.0; LMPTP block: 1.2; STEP block: -0.2
